Compounds with a hit are over-represented: about 4.8% of the library has one in this group of screens.
SF1 activator: activators of human nuclear receptor SF-1; Q13285; CHO-K1 Gal4-SF-1 LBD luciferase reporter; % increase over DMSO SF-1-specific signal; activation, % at 10 µM; 65,000 tested, 1.9% active; AID 522;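 active means activation above the mean activation of all tested compounds plus 3 SD, cut at about 50% in these data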
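Assay system – CHO-K1 cells with Gal4–hSF-1 LBD chimera plus Gal4-driven luciferase · Quantity – 4,000 cells per well · Times – compound added 1 h post-seeding, 20 h exposure at 37 °C, 5% CO2 · Measured by – luciferase light emission · Benchmarks – DMSO and mock-transfected background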
ERb coact inh: ER-beta (human) coactivator binding inhibition; Q92731; TR-FRET ER-beta LBD / SRC1-Cy5 peptide binding; receptor agonist-loaded with 1 µM estradiol; inhibition, % at 25.6 µM; 86,000 tested, 1.3% active;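 active means compounds whose percent inhibition of the receptor-coactivator binding signal exceeds about 50% in the single-dose screen, limit read from the data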
ERa SRC1 inh: ER-alpha (human) coactivator binding inhibition; inhibition, % at 25.6 µM; 86,000 tested, 1.7% active; TR-FRET ER-alpha LBD / SRC-1 peptide, estradiol-bound; in the data active means inhibition above about 50%
ERa SRC1 pot: enhances coactivator binding to human estrogen receptor alpha; P03372; AID 639; TR-FRET ERalpha-LBD/SRC-Cy5 coactivator binding, 2 h; 100 = basal binding, no effect; 86,000 tested, 1.3% active; coactivator binding (% of control), % at 25.6 µM; in the data active means activity above about 200%;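 further: binding measured in presence of low estradiol as agonist stimulus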
RORA act: activators of human nuclear receptor RORA | 65,000 tested, 1.5% active | CHO-K1 Gal4-RORA LBD luciferase reporter, luminescence; percent increase over mock-subtracted basal signal | AID 560 | P35398 | activation, % at 10 µM;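 active means activation above the mean of all tested compounds plus 3 SD, cut at about 49% in these data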
PTK2B oligo ant: blocks oligomerization of human Pyk2 in cells; z-score (the deposit names both 25 µM and 10 µM); Q14289; Q293 cells, Pyk2 FERM NanoBiT luminescence; stronger effect = lower value; AID 1347419; 99,000 tested, 0.83% active;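 active means Z-score of -3 or lower, scaled per plate to the spread of control and sample wells; inactive means z-score above -3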;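 further: negative z-score means lost luminescence so less FERM oligomerization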
A number is an active result; [ ] = dose if it differs, or a comment.

For COCCn1cc(C(=O)c2ccccc2OCC(=O)Nc2cc(C)on2)cc(C#N)c1=O the results were SF1 activator inactive, ERb coact inh inactive, ERa SRC1 inh inactive, ERa SRC1 pot inactive, RORA act inactive and PTK2B oligo ant inactive.
COc1ccc2nc(/N=C(\N)NC(=O)C(C)(C)C)nc(C)c2c1 was read as SF1 activator inactive, ERb coact inh inactive, ERa SRC1 inh inactive, ERa SRC1 pot inactive, RORA act inactive and PTK2B oligo ant inactive.
CC1(C)CC(=O)C/C(=N/NC(=O)CCCOc2ccc(Cl)cc2Cl)C1 was read as PTK2B oligo ant inactive.
CC1CCN(c2ccc(NC(=O)c3cccnc3)cc2)CC1 was read as SF1 activator 59, ERb coact inh inactive, ERa SRC1 inh inactive, ERa SRC1 pot inactive, RORA act inactive and PTK2B oligo ant inactive.
Screening CCOc1ccc(Nc2ncnc3c2cnn3Cc2ccccc2)cc1 returned ERb coact inh inactive, ERa SRC1 inh inactive, ERa SRC1 pot inactive and PTK2B oligo ant -3.1.
For COc1cc(Nc2nc(SCC#N)nc3ccccc23)cc(OC)c1OC the results were SF1 activator inactive, ERb coact inh inactive, ERa SRC1 inh inactive, ERa SRC1 pot inactive, RORA act inactive and PTK2B oligo ant inactive.
Screening Cn1nc(C(=O)Nc2c(-c3ccccc3)nc3sccn23)c2ccccc2c1=O returned SF1 activator inactive, ERb coact inh inactive, ERa SRC1 inh 62[fluorescence artefact?], ERa SRC1 pot inactive, RORA act inactive and PTK2B oligo ant inactive.
`CC(C)C(=O)Nc1ccc(N2CCCC2)cc1` gave ERb coact inh inactive, ERa SRC1 inh inactive, ERa SRC1 pot inactive and PTK2B oligo ant inactive.
`O=C(Nc1ccc(N2CCCC2)cc1)C(c1ccccc1)c1ccccc1` gave ERb coact inh inactive, ERa SRC1 inh 60, ERa SRC1 pot inactive and PTK2B oligo ant inactive.
`O=C(CSc1nc(O)c(Cc2ccccc2)c(=O)n1-c1ccccc1)N1CCOCC1` gave ERb coact inh inactive, ERa SRC1 inh inactive, ERa SRC1 pot inactive and PTK2B oligo ant inactive.
Screening CC(=O)Nc1ccc(N2CCN(C(C)=O)CC2)cc1 returned SF1 activator inactive, ERb coact inh 63, ERa SRC1 inh inactive, ERa SRC1 pot inactive, RORA act inactive and PTK2B oligo ant inactive.
Screening CC(C)C(=O)N(Cc1cc2ccccc2[nH]c1=O)C(C)(C)C returned SF1 activator inactive, ERb coact inh inactive, ERa SRC1 inh inactive, ERa SRC1 pot inactive, RORA act inactive and PTK2B oligo ant inactive.
`O=C(NCCSc1ccccc1)c1cccnc1` gave SF1 activator 62, ERb coact inh inactive, ERa SRC1 inh inactive, ERa SRC1 pot inactive, RORA act 78 and PTK2B oligo ant inactive.
`CC(=O)C1=C(O)C(=O)N(Cc2ccco2)C1c1ccccc1` (configuration not stated) gave SF1 activator inactive, ERb coact inh inactive, ERa SRC1 inh inactive, ERa SRC1 pot inactive, RORA act inactive and PTK2B oligo ant inactive.
For COc1cccc(-c2cc3nc(-c4ccccc4)cc(N4CCC5(CC4)OCCO5)n3n2)c1 the results were SF1 activator inactive, ERb coact inh inactive, ERa SRC1 inh inactive, ERa SRC1 pot 210, RORA act inactive and PTK2B oligo ant inactive.
Screening CC1CC(C)CN(c2cc(=O)n(Cc3ccc(F)cc3)c(=O)[nH]2)C1 (configuration not stated) returned ERb coact inh inactive, ERa SRC1 inh inactive and ERa SRC1 pot inactive.
Screening Cc1cc(C)nc(NC(=O)CN2C(=O)c3ccccc3C2=O)n1 returned SF1 activator inactive, ERb coact inh inactive, ERa SRC1 inh inactive, ERa SRC1 pot inactive, RORA act inactive and PTK2B oligo ant inactive.
`COc1c2occc2c(OC)c2c(=O)cc(C(F)(F)C(F)(F)F)oc12` gave SF1 activator inactive, ERb coact inh inactive, ERa SRC1 inh inactive, ERa SRC1 pot inactive, RORA act inactive and PTK2B oligo ant -3.2.
`Cc1noc(C)c1CSc1ccccc1C(=O)Nc1nccs1` gave SF1 activator inactive, ERb coact inh inactive, ERa SRC1 inh inactive, ERa SRC1 pot inactive, RORA act inactive and PTK2B oligo ant inactive.
`CC(C)(C)n1nnnc1C(c1cccs1)N(Cc1ccccc1)Cc1cccnc1` (configuration not stated) gave SF1 activator inactive, ERb coact inh inactive, ERa SRC1 inh inactive, ERa SRC1 pot inactive, RORA act inactive and PTK2B oligo ant -4.2.
`O=C1CC(c2ccccc2)CC(O)=C1C=NCc1ccc(Cl)cc1` (configuration not stated) gave PTK2B oligo ant inactive.
`Cc1sc(NC(=O)c2ccco2)nc1-c1ccccc1` gave ERb coact inh inactive, ERa SRC1 inh inactive, ERa SRC1 pot inactive and PTK2B oligo ant inactive.
`COc1ccc(CCNS(=O)(=O)c2ccc(S(=O)(=O)N3CCCC3)cc2)cc1OC` gave SF1 activator inactive, ERb coact inh 88[fluorescence artefact?], ERa SRC1 inh inactive, ERa SRC1 pot inactive, RORA act inactive and PTK2B oligo ant inactive.
Screening COc1cccc(C(=O)Nc2ccc(-c3nc4ccccc4o3)c(O)c2)c1 returned SF1 activator inactive, ERb coact inh inactive, ERa SRC1 inh 60[fluorescence artefact?], ERa SRC1 pot inactive, RORA act inactive and PTK2B oligo ant inactive.
Screening CC(C)CCNC(=O)C(c1cccnc1)N(CCc1ccccc1)C(=O)Cn1nnc2ccccc21 (configuration not stated) returned ERb coact inh inactive, ERa SRC1 inh inactive, ERa SRC1 pot inactive and PTK2B oligo ant inactive.
Screening O=C(CSc1nnc(-c2ccc(OC(F)F)cc2)o1)NC(=O)NCc1ccco1 returned SF1 activator inactive, ERb coact inh 53, ERa SRC1 inh 67, ERa SRC1 pot inactive, RORA act inactive and PTK2B oligo ant inactive.
For COc1ccc(CCNS(=O)(=O)c2cccc(C(=O)O)c2)cc1OC the results were SF1 activator inactive, ERb coact inh inactive, ERa SRC1 inh inactive, ERa SRC1 pot inactive, RORA act inactive and PTK2B oligo ant inactive.
For Oc1ccc(C(=S)N2CCCCC2)cc1Cl the results were SF1 activator inactive, ERb coact inh inactive, ERa SRC1 inh inactive, ERa SRC1 pot inactive, RORA act inactive and PTK2B oligo ant inactive.
`CCOc1ccc(N=C2NC(=O)S/C2=C\c2ccc(OC)cc2)cc1` gave ERb coact inh 50, ERa SRC1 inh 67, ERa SRC1 pot inactive and PTK2B oligo ant inactive.
COc1ccccc1-n1cnc2cc(NCc3ccco3)ccc21 was read as SF1 activator 56, ERb coact inh inactive, ERa SRC1 inh inactive, ERa SRC1 pot inactive, RORA act 50 and PTK2B oligo ant inactive.
Screening COc1ccc(-c2nc(Cn3c(SCc4ccccc4F)nc4ccncc43)c(C)o2)cc1 returned ERb coact inh inactive, ERa SRC1 inh inactive and ERa SRC1 pot 458[fluorescence artefact?].
